Among the data in ChEMBL document CHEMBL1154120, “Synthesis and properties of nucleoside derivatives acylated by chemically stable 2-(trimethylsilyl)benzoyl group” (Bioorg Med Chem, 2009) are Stability values, retold here.

Holding throughout (format): physicochemical
The nature of data set [1]: Chemical stability in NH3-EtOH (9:1, v/v) at room temperature assessed as time taken for complete hydrolysis. Summed up:
(§1)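 Nucleoside derivatives carrying 2-substituted benzoyl masking groups were kept in the basic solution. The time until hydrolysis was complete was recorded. Substrates showing no change over a 24 h observation window were scored as stable at 24 h.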

A short description of data set [2]: Chemical stability in NH3-EtOH (9:1, v/v) at 55 deg C assessed as time taken for complete hydrolysis. The method in brief:
as §1

Data set [3] in a line: Chemical stability in 2 M NaOH/EtOH solution at room temperature assessed as time taken for complete hydrolysis. Summed up:
as §1

Data set [4] in a line: Chemical stability in 1.5 M NaOMe/MeOH solution at room temperature assessed as time taken for complete hydrolysis. The method in brief:
as §1

Data set [5] can be described thus: Chemical stability in 0.5 M NaOH/EtOH solution at room temperature assessed as time taken for complete hydrolysis. The method in brief: as §1

As for `C[Si](C)(C)c1ccccc1C(=O)O[C@@H]1[C@H](O)[C@@H](CO)O[C@H]1n1ccc(=O)[nH]c1=O`, the Stability in data set [1] is 48 h; in data set [2], 8 h.
With `Cc1cn([C@H]2C[C@H](O)[C@@H](COC(=O)C=C[Si](C)(C)C)O2)c(=O)[nH]c1=O`, the Stability was 12 h in data set [1] and 4 h in data set [2].
With `C[Si](C)(C)c1ccccc1C(=O)Nc1ccn([C@H]2C[C@H](O)[C@@H](CO)O2)c(=O)n1`, the Stability in data set [2], in data set [3] and in data set [4] was over 24 h each time.
In the case of `Cc1cn([C@H]2C[C@H](O)[C@@H](COC(=O)c3ccccc3C(C)(C)C)O2)c(=O)[nH]c1=O`, the Stability was over 24 h in data set [1], over 24 h in data set [2], 24 h in data set [5] and 4 h in data set [3].
With `Cc1ccccc1C(=O)OC[C@H]1O[C@@H](n2cc(C)c(=O)[nH]c2=O)C[C@@H]1O`, the Stability is 24 h in data set [1], 10 h in data set [2], 1 h in data set [5] and 0.25 h in data set [3].
For `Cc1cn([C@H]2C[C@H](O)[C@@H](COC(=O)c3ccccc3[Si](C)(C)C)O2)c(=O)[nH]c1=O`, the Stability in data set [1] is over 24 h; in data set [2], over 24 h; in data set [5], 24 h; in data set [3], 4 h.
